3 compounds from ChEMBL document CHEMBL2150885, “Dual anticoagulant/antiplatelet persulfated small molecules” (Eur J Med Chem, 2011) can be followed below.

Molecules are shown by their SMILES. Calls of active or inactive are those of the source. No cut-off for these calls is given here.

Series [1] has as its system Plasma. Kind of series: Anticoagulant activity in human plasma assessed as effect on APC level using CBS 42.46 as synthetic substrate at 1 x 10^-3 M. Format: functional. Put shortly: (§1)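 Compound in saline added to citrated human plasma. Protein C activated by a snake venom-derived activator; enzyme formed quantified by amidolytic activity on chromogenic substrate CBS 42.46. Calibration curve linear 3–150%; normal and pathological control plasmas verify accuracy. Compounds at 1 × 10⁻³ M.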

The test system of series [2] is Platelet. Kind of series: Antiplatelet activity against adenosine diphosphate-induced platelet aggregation in human blood at 6.25 x 10^-4 M measured for 6 mins by multiplate electrical impedance aggregometry. Format: functional, cell-based. Put shortly:
(§2)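 Hirudin-anticoagulated (final […]) healthy-donor whole blood, used within 0.5–1 h. Compound in saline to final 6.25 × 10⁻⁴ M; saline control, acetylsalicylic acid 6.25 × 10⁻⁴ M reference. Blood mixed with saline at 37 °C for 180 s, then agonist at final TRAP-6 […], arachidonic acid 0.5 mM or ADP […]. Impedance recorded 6 min; AUC from mean of two curves, accepted if within 20%.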

Series [3] relates to Plasma. In words: Anticoagulant activity in human plasma assessed as effect on APC level using CBS 42.46 as synthetic substrate. Format: functional, cell-free. Put shortly:
as §1

The subject of a further series is NCI-H460. In words: Cytotoxicity against human NCI-H460 cells at 1.5 x 10^-4 after 48 hrs. As to conditions: nci-h460, 48 h. Format: cell-based.
Series [4] has as its system Plasma. Kind of series: Anticoagulant activity in human plasma assessed as effect on prothrombin level by PT clotting time with factor II deficient plasma.
For series [5], the system named is Plasma. Kind of series: Anticoagulant activity in human plasma assessed as concentration required to double prothrombin time. Format: functional. Put shortly:
(§3)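 Pooled citrated human plasma; compounds in water (10% DMSO for some), final 5 × 10⁻³ to 0.05 × 10⁻³ M; heparin 0.1–10 UI/mL as reference. APTT, PT and TT measured on a coagulometer with commercial kits, clotting time in s. Duplicates repeated on three days (n = 6). Concentration doubling clotting time obtained by linear regression of each concentration-response curve.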

Series [6] deals with Antithrombin-III (Bos taurus) (UniProt P41361). In words: Inhibition of bovine antithrombin-3 at 1 x 10^-3 M.
Sequence of Antithrombin-III (Bos taurus) (P41361 whole entry): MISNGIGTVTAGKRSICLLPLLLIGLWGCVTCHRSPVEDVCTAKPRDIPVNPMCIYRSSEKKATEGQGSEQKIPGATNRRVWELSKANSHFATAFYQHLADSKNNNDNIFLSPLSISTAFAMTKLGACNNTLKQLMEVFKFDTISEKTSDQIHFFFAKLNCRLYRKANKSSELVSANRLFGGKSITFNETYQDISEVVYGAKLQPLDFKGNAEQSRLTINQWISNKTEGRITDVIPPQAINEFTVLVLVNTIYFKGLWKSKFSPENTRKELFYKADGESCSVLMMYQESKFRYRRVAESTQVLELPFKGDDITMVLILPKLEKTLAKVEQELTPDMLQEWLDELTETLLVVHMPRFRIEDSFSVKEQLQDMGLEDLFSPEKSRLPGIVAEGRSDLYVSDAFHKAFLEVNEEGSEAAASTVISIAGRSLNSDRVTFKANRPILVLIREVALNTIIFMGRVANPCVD
Series [7] has as its system Plasma. In words: Anticoagulant activity in human plasma assessed as effect on prothrombin level by PT clotting time with factor II deficient plasma at 1 x 10^-3 M.
Series [8] concerns Blood. In words: Anticoagulant activity in human whole blood assessed as clotting time at 3.12 x 10'4 M by thromboelastography assay. Format: functional. Put shortly: (§4)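 Citrated whole blood (citrate:blood 1:9) from healthy donors. Compound in saline diluted 1:16 into blood to final 3.12 × 10⁻⁴ or 6.25 × 10⁻⁴ M; saline control. Thromboelastography with intrinsic activator (InTEM); R clotting time and K clot formation time in s. Mean of three independent experiments in duplicate.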

The subject of another series is MCF7. Kind of series: Cytotoxicity against human ER-positive MCF7 cells at 1.5 x 10^-4 after 48 hrs. Format: cell-based. As to conditions: mcf7, 48 h.
The target in series [9] is Prothrombin (Homo sapiens) (UniProt P00734). Kind of series: Inhibition of human thrombin using Tosyl-Gly-Pro-Arg-p-nitroaniline as substrate at 1 x 10^-3 M by chromogenic substrate hydrolysis assay. Put shortly:
(§5)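 Chromogenic hydrolysis in 50 mM Tris/HCl pH 8.3, 227 mM NaCl, 0.1% BSA, with and without bovine antithrombin III (1 U/mL final). Human factor Xa 0.5 U/mL with CBS 31.39 […], or human thrombin 0.06 U/mL with Chromozym TH […]. Absorbance at 405 nm, enzyme-free blank subtracted; initial slope vs water control gives % inhibition. Compounds at 1 × 10⁻³ M; n = 6.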

Series [10] is described as follows: Antiplatelet activity against collagen-ADP-activated platelet in human blood assessed as closure time at 6.25 x 10^-4 M. Format: functional. Put shortly: (§6)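 Healthy-donor whole blood collected into hirudin (final […]), analysed within 0.5–1 h. Closure time measured in a PFA-100 under high shear through an aperture, platelets activated by a collagen-coated membrane with ADP or epinephrine.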

Series [11] concerns Plasma. Kind of series: Anticoagulant activity in human plasma assessed as concentration required to double thrombin time. Format: functional. Put shortly: as §3
The target of series [12] is Coagulation factor X (Homo sapiens) (UniProt P00742). In words: Inhibition of human factor 10a using CH3SO2-D-Leu-Gly-Arg-pNA, AcOH as substrate at 1 x 10^-3 M by chromogenic substrate hydrolysis assay. Put shortly: as §5
Sequence of Coagulation factor X (Homo sapiens) (P00742 41-179 limits assumed): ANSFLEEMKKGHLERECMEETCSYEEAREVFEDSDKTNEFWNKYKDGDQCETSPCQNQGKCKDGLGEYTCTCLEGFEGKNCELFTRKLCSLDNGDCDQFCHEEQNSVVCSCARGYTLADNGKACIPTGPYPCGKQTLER
Sequence of Coagulation factor X (Homo sapiens) (P00742 235-488 limits assumed): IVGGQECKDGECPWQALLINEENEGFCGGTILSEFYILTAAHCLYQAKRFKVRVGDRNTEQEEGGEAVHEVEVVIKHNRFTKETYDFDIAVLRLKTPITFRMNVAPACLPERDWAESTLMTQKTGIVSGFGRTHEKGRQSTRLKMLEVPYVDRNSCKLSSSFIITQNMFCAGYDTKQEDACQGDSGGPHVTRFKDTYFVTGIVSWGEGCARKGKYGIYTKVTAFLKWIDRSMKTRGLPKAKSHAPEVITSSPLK
For series [13], the system named is Blood. In words: Anticoagulant activity in human whole blood assessed as clotting formation time at 3.12 x 10'4 M by InTEM-TEG assay. Format: functional. Put shortly: as §4
The test system of series [14] is Platelet. In words: Antiplatelet activity against thrombin receptor-activating peptide-6-induced platelet aggregation in human blood at 6.25 x 10^-4 M measured for 6 mins by multiplate electrical impedance aggregometry. Format: functional, cell-based. Put shortly:
as §2

Series [15] deals with Platelet. Kind of series: Antiplatelet activity against arachidonic acid-induced platelet aggregation in human blood at 6.25 x 10^-4 M measured for 6 mins by multiplate electrical impedance aggregometry. Format: functional, cell-based. Put shortly: as §2
Series [16] is described as follows: Cytotoxicity against human A375-C5 cells at 1.5 x 10^-4 after 48 hrs. Format: cell-based. As to conditions: a375-c5, 48 h.
For series [17], the system named is Plasma. In words: Anticoagulant activity in human plasma assessed as concentration required to double activated partial thromboplastin time. Format: functional. Put shortly: as §3
The nature of series [18]: Antiplatelet activity against collagen-epinephrine-activated platelet in human blood assessed as closure time at 6.25 x 10^-4 M. Format: functional. Put shortly: as §6
Series [19] is described as follows: Metabolic stability of the compound in human plasma assessed as compound remaining after 3 hrs by IP-RP-HPLC analysis. Format: ADME, cell-free. As to conditions: read-out: Stability. Put shortly: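 Compound at 25 mM final in human plasma diluted 1:1 with PBS pH 7.4, shaken at 37 °C; sampled at 0 and 180 min, three independent samples. TBA buffer (pH 8) added for ion-pairing, quenched with 4× cold acetonitrile, centrifuged, filtered, dried, redissolved in mobile phase. Quantified by ion-pairing RP-HPLC on C-18, phosphate/TBA buffer:acetonitrile 55:45, 1.0 mL/min.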

The species entered for the next series is Mus musculus. Kind of series: Acute hepatic toxicity in CD1 mouse. Format: organism-based. As to conditions: in vivo.

As to `O=S(=O)([O-])OC[C@H]1O[C@@H](Oc2cc(/C=C/c3ccc(OS(=O)(=O)[O-])cc3)cc(OS(=O)(=O)[O-])c2)[C@H](OS(=O)(=O)[O-])[C@@H](OS(=O)(=O)[O-])[C@@H]1OS(=O)(=O)[O-].[Na+].[Na+].[Na+].[Na+].[Na+].[Na+]`, the Activity in the series with Plasma [1] was 50.5%; with Plasma [3] it was “Dose-dependent effect”; with NCI-H460, “Non-toxic”; with Plasma [4], “Dose-dependent effect”; in the series with Plasma [5], “Dose-dependent effect”; in the series on Plasma [7] it was 12%. Further, the Activity result in the series on MCF7 is “Non-toxic”; in the series on Plasma [11], “Dose-dependent effect”; in the series on Plasma [11] (record 2), 1.95 mM; in series [16], “Non-toxic”; in the series with Plasma [17], “Dose-dependent effect”. For the same compound, the values for the AUC in the series with Platelet [2], with Platelet [14] and with Platelet [15] were 173 AU.min, 1020 AU.min and 400 AU.min, respectively. Further, the 2PT in the series with Plasma [5] worked out at 1.77 mM. Further, the inhibition result in series [6], in [9] and in series [12] was “inactive” in each case. Besides, the Time is given as 447 s in the series with Blood [8], 212 s in [10], 136 s with Blood [13] and 273 s in series [18]. Further, the 2aPTT in the series with Plasma [17] is 0.146 mM. In series [19], the remaining at 3 h was found to be 95%.
Turning to `C[C@@H]1O[C@@H](OC[C@H]2O[C@@H](Oc3c(-c4ccc(OS(=O)(=O)[O-])c(OS(=O)(=O)[O-])c4)oc4cc(OS(=O)(=O)[O-])cc(OS(=O)(=O)[O-])c4c3=O)[C@H](OS(=O)(=O)[O-])[C@@H](OS(=O)(=O)[O-])[C@@H]2OS(=O)(=O)[O-])[C@H](OS(=O)(=O)[O-])[C@H](OS(=O)(=O)[O-])[C@H]1OS(=O)(=O)[O-].[Na+].[Na+].[Na+].[Na+].[Na+].[Na+].[Na+].[Na+].[Na+].[Na+]`, the Activity with Plasma [1] was 28.5%; with Plasma [3] it was “Dose-dependent effect”; in the series on NCI-H460 it was “Non-toxic”; with Plasma [4], “Dose-dependent effect”; with Plasma [7], 9%; in the series on MCF7 it was “Non-toxic”. Further, the Activity result (in series [16]; in the series listed under Mus musculus) was “Non-toxic” in each case. Besides, the values for the AUC with Platelet [2], in the series with Platelet [14] and in the series on Platelet [15] were 230 AU.min, 950 AU.min and 215 AU.min, respectively.
Turning to `COc1ccc(-c2cc(=O)c3c(O)cc(O[C@@H]4O[C@H](CO[C@@H]5O[C@@H](C)[C@H](OS(=O)(=O)[O-])[C@@H](OS(=O)(=O)[O-])[C@H]5OS(=O)(=O)[O-])[C@@H](OS(=O)(=O)[O-])[C@H](OS(=O)(=O)[O-])[C@H]4OS(=O)(=O)[O-])cc3o2)cc1O.[Na+].[Na+].[Na+].[Na+].[Na+].[Na+]` [HEXASULFATED DIOSMIN], the Activity in the series with Plasma [1] was 87%; with NCI-H460, “Non-toxic”; in the series with Plasma [7], 54%; in the series with MCF7, “Non-toxic”; in [16], “Non-toxic”; in the series listed under Mus musculus, “Non-toxic”. Moreover, the results for the AUC with Platelet [2], in the series on Platelet [14] and in the series on Platelet [15] were 200 AU.min, 1090 AU.min and 340 AU.min, respectively. In addition, the 2aPTT in the series on Plasma [17] is on record as 4.35 ×10⁻⁴ M.
